High-throughput results as filed in PubChem BioAssay.
Shown are actives, neighbours in structure and some others; about 1.8% of the full set was active somewhere.
TDP2 absorb = human TDP2 enzyme inhibitors, primary screen, biochemical, epi absorbance, recombinant enzyme; AID 720702, 2013; inhibition, % at 12.8 µM; T5PNP hydrolysis, p-nitrophenol absorbance 415 nm; hit rate 0.34% among 370,000; Tyrosyl-DNA phosphodiesterase 2 (Homo sapiens), O95551;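 active = inhibition above the mean of all tested compounds plus 3 SD, set per campaign, cut at about 25% in these data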;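 also: 0% = DMSO with enzyme and 100% = buffer with substrate but no TDP2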
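System – recombinant human TDP2 · Amount – 120 nM TDP2 per well · Buffer or medium – Mg2+-containing Tris-HCl buffer, pH 7.5 · Reagent – T5PNP substrate, 5 mM · Dosing – 12.8 µM single point, 1% DMSO · Incubation – 2 h at 37 °C · Measured by – epi absorbance · Read-out basis – percent inhibition · Benchmarks – high control without enzyme, low control DMSO plus TDP2 · Repeats – singlicate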
UHRF1 binding = UHRF1 methylated DNA binding inhibitors, primary screen, counter-screen for MBD2 inhibitor project, biochemical, TR-FRET, human UHRF1, single concentration. inhibition, % at 4.4 µM. hit rate 0.75% among 370,000. UHRF1 binding to methylated oligo. AID 687016, 2013; in the data active = inhibition above about 21%;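 also: UHRF1 SRA domain binding a hemimethylated CpG hairpin DNA probe; 0% = median of test compound wells and 100% = reference inhibitor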
LEDGF integ inh = blockers of LEDGF/p75-dependent integrase strand transfer – biochemical, TR-FRET, high throughput, primary screen | HIV-1 integrase (with human LEDGF/p75) | TR-FRET IN-LEDGF/p75 DNA integration, Eu/Cy5 | inhibition, % at 3.7 µM | hit rate 0.64% among 370,000;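 active = inhibition above the screen-wide mean plus 3 SD, cut at about 13% in these data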;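 also: signal is the Cy5 over europium emission ratio at 671 and 618 nm; 0% = plate median of compound wells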
NSD2 HMT inh = NSD2 histone methyltransferase inhibitors, primary screen, biochemical, AlphaScreen, single concentration, set 2. Histone-lysine N-methyltransferase NSD2 (Homo sapiens), O96028. NSD2 peptide methylation, 120 min. inhibition, % at 12.5 µM. hit rate 0.54% among 310,000; in the data active = inhibition above about 50%
Target sequence (O96028 whole entry, looked up): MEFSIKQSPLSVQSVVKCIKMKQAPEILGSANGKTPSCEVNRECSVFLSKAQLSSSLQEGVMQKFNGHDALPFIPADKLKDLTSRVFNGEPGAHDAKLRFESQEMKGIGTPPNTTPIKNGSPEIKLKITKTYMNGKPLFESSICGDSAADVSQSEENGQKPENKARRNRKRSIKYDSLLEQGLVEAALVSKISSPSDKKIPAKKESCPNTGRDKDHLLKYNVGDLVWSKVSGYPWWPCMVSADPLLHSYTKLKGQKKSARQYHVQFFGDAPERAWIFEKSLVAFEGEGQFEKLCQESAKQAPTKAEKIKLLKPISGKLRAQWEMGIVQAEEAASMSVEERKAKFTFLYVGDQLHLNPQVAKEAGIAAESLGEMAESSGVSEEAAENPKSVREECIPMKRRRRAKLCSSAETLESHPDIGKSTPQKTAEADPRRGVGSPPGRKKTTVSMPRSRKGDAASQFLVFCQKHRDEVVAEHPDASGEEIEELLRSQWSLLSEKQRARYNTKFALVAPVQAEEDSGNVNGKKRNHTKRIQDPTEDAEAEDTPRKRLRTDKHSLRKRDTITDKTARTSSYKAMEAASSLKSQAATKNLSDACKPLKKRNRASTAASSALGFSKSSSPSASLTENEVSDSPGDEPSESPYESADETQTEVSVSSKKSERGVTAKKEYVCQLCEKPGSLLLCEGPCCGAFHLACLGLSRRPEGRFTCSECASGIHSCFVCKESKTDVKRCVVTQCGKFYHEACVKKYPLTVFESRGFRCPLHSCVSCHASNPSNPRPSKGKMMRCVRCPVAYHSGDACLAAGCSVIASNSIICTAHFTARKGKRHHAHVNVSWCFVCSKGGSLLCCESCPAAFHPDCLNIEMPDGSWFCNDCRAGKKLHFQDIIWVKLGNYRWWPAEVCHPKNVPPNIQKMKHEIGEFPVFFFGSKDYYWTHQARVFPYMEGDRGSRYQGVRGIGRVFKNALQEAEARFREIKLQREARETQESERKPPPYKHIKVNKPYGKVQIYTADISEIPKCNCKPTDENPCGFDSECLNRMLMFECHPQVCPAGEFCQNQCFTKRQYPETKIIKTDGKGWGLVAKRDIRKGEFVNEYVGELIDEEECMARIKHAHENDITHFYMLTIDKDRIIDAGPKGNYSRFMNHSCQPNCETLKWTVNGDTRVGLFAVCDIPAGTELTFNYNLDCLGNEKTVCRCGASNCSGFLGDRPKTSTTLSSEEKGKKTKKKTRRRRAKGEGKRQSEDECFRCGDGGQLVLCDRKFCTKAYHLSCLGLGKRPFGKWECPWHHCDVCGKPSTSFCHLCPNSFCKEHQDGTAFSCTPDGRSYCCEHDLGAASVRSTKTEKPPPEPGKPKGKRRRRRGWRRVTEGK
CASP6 VEID inh = human caspase-6 inhibitors, primary screen, biochemical, VEID-R110 fluorescence, single point, set 2; purified caspase-6, Z-VEID-R110 cleavage fluorescence; P55212; hit rate 0.53% among 350,000; AID 686996, 2013; inhibition, % at 12.5 µM;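 active = mean inhibition across replicates at least about 35%, with every replicate also reaching that limit, limit read from the data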;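 also: 0% = median of neutral control wells and 100% = no fluorescence left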
MBD2 DNA inh = inhibitors of MBD2 binding to methylated DNA, primary screen, biochemical, TR-FRET, DNA-binding domain, human; Methyl-CpG-binding domain protein 2 (Homo sapiens), Q9UBB5; MBD2 binding to methylated oligonucleotide; inhibition, % at 4.4 µM; hit rate 0.31% among 370,000; in the data active = inhibition above about 13%
IN multimer act = HIV-1 IN multimer formation enhancers, counter-screen for LEDGF/p75 integration inhibitor project, biochemical, TR-FRET. shares compounds with LEDGF integ inh. hit rate 17% among 2,000. TR-FRET HIV-1 integrase multimerization. activation, % at 7.7 µM; in the data active = activation above about 8.9%
TRFRET interf = TR-FRET optical interference artefacts, confirmation, artefact control for LEDGF/p75-dependent integration inhibitor project, biochemical, HIV-1 IN multimerization. TR-FRET optical interference counterscreen. inhibition, % at 7.7 µM. AID 1053135, 2014. shares compounds with LEDGF integ inh. 2,000 tested, under 10 active;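 active = inhibition above the mean over all tested compounds plus 3 SD, which no compound reached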;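 also: 0% = integrase with antibodies and DMSO and 100% = antibodies without integrase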
LEDGF integ conf = inhibitors of HIV-1 IN-LEDGF/p75 DNA integration, confirmation, biochemical, TR-FRET. shares compounds with LEDGF integ inh. TR-FRET LEDGF/p75-dependent HIV-1 integration. inhibition, % at 3.7 µM. hit rate 36% among 2,000. AID 1053136, 2014; in the data active = inhibition above about 14%
Starred values were filed as active, the others as inactive.

Screening Cc1ccccc1NC1C=CS(=O)(=O)C1 (stereo not drawn) returned TDP2 absorb 1, UHRF1 binding -1, LEDGF integ inh -1, NSD2 HMT inh 1 and MBD2 DNA inh -1.
Screening O=C(NCCCN1CCCC1=O)c1cc2nc(-c3ccco3)cc(C(F)(F)F)n2n1 returned TDP2 absorb -7, UHRF1 binding -2, LEDGF integ inh 20*, NSD2 HMT inh 3, CASP6 VEID inh 4, MBD2 DNA inh -2, IN multimer act -1, TRFRET interf 3 and LEDGF integ conf 6.
For O=C(Nc1ccc(C(=O)O)cc1)/C(=C\c1ccco1)NC(=O)c1ccccc1Cl the results were TDP2 absorb -2, UHRF1 binding 7, LEDGF integ inh 17*, NSD2 HMT inh -1, CASP6 VEID inh 5, MBD2 DNA inh -6, IN multimer act 2, TRFRET interf -11 and LEDGF integ conf 2.
O=c1c(Br)ccc(Br)cc1Br was read as TDP2 absorb 4, UHRF1 binding -1, LEDGF integ inh 15*, CASP6 VEID inh 26, MBD2 DNA inh 4, IN multimer act 2, TRFRET interf -8 and LEDGF integ conf 30*.
Cc1cc(-c2ccc(Cl)cc2)c2cnn(C(C)C)c2n1 was read as TDP2 absorb -19, UHRF1 binding 3, LEDGF integ inh 6, NSD2 HMT inh -6, CASP6 VEID inh 1 and MBD2 DNA inh -2.
Screening CNC[C@@H]1OCCCC[C@@H](C)Oc2ccc(NC(=O)c3ccncc3)cc2C(=O)N([C@H](C)CO)C[C@@H]1C returned CASP6 VEID inh -2.
For O=C(O)c1cccc(Nc2nc(N3CCOCC3)nc(N3CCOCC3)n2)c1 the results were TDP2 absorb 11, UHRF1 binding -1, LEDGF integ inh 1, NSD2 HMT inh 0 and MBD2 DNA inh 0.
C[C@@H]1CN([C@H](C)CO)S(=O)(=O)c2ccc(-c3cncnc3)cc2O[C@H]1CN(C)C(=O)C1CCC1 was read as CASP6 VEID inh -3.
Screening CCc1cc(=O)oc2c(CN3CCCC3)c(O)c(Cl)cc12 returned TDP2 absorb 0, UHRF1 binding -6, LEDGF integ inh 1, NSD2 HMT inh 1 and MBD2 DNA inh -2.
Screening O=C(CCCOc1ccc(Cl)cc1Cl)NCCCn1ccnc1 returned TDP2 absorb -3, UHRF1 binding 1, LEDGF integ inh 27*, NSD2 HMT inh -2, CASP6 VEID inh -5, MBD2 DNA inh 1, IN multimer act 0, TRFRET interf -1 and LEDGF integ conf 2.
For CCn1c(/C=C/N(C(C)=O)c2ccccc2)[n+](CC)c2ccc(Cl)cc21 the results were TDP2 absorb 2, UHRF1 binding -3, LEDGF integ inh 0, NSD2 HMT inh 3, CASP6 VEID inh -1 and MBD2 DNA inh -5.
COC1(NC(=O)c2ccccc2)C(C)=CC(=O)C=C1C was read as TDP2 absorb -9, UHRF1 binding 0, LEDGF integ inh -1, NSD2 HMT inh 10, CASP6 VEID inh -4 and MBD2 DNA inh -1.
For O=C(c1cn(-c2ccccc2)nc1-c1ccncc1)n1nnc2ccccc21 the results were TDP2 absorb 6, UHRF1 binding -4, LEDGF integ inh 16*, NSD2 HMT inh -2, CASP6 VEID inh 0, MBD2 DNA inh -4, IN multimer act 1, TRFRET interf -7 and LEDGF integ conf 0.
For O=C(O)C(Cc1c[nH]c2ccccc12)NS(=O)(=O)c1ccc2ccccc2c1 (stereo not drawn) the results were TDP2 absorb -4, UHRF1 binding 0, LEDGF integ inh -1, NSD2 HMT inh 0, CASP6 VEID inh 25 and MBD2 DNA inh -2.
Screening CC1(C)OC(C)(C)/C(=C/Nc2ccc(O)cc2)C1=O returned TDP2 absorb 11, UHRF1 binding 6, LEDGF integ inh 21*, NSD2 HMT inh 12, MBD2 DNA inh 4, IN multimer act 45*, TRFRET interf -158 and LEDGF integ conf 31*.
Screening Cc1ccc(C(=O)Nc2ccc(N3CCN(C(=O)c4ccco4)CC3)cc2)cc1 returned TDP2 absorb 0, UHRF1 binding 5, LEDGF integ inh -5, NSD2 HMT inh -2, CASP6 VEID inh 4 and MBD2 DNA inh 2.
For O=C(c1ccccc1)c1ccc(O)c(O)c1O the results were TDP2 absorb -9, UHRF1 binding 17, LEDGF integ inh 22*, CASP6 VEID inh 73*, MBD2 DNA inh 11, IN multimer act 2, TRFRET interf -8 and LEDGF integ conf 42*.
Cc1ccccc1OCC(=O)OCC(=O)Nc1cc(C(F)(F)F)ccc1N1CCOCC1 was read as TDP2 absorb 2, UHRF1 binding -1, LEDGF integ inh 17*, NSD2 HMT inh -3, CASP6 VEID inh 1, MBD2 DNA inh -9, IN multimer act -1, TRFRET interf 3 and LEDGF integ conf -6.
Screening Cc1ccc(S(=O)(=O)Nc2ccc3c(c2)C(=O)N([C@@H](C)CO)C[C@H](C)[C@@H](CN(C)Cc2ccc(C(F)(F)F)cc2)OCCCC[C@H](C)O3)cc1 returned CASP6 VEID inh 2.
Screening Cc1ccc(CSc2ccc3nnc(-c4cccnc4)n3n2)cc1 returned TDP2 absorb 6, UHRF1 binding 1, LEDGF integ inh 14*, NSD2 HMT inh 0, MBD2 DNA inh 2, IN multimer act 0, TRFRET interf 0 and LEDGF integ conf 6.
O=C(CC1CS(=O)(=O)CC1CC(=O)Oc1ccccc1F)Oc1ccccc1F (stereo not drawn) was read as TDP2 absorb 3, UHRF1 binding 2, LEDGF integ inh 24*, NSD2 HMT inh -1, CASP6 VEID inh 4, MBD2 DNA inh -1, IN multimer act 2, TRFRET interf -7 and LEDGF integ conf 5.
